Data reported in ChEMBL document CHEMBL1949555, “Piperazine-2,3-dicarboxylic acid derivatives as dual antagonists of NMDA and GluK1-containing kainate receptors” (J Med Chem, 2012).

What was measured:
[1] = target: Glutamate receptor ionotropic, kainate 1 (Homo sapiens, UniProt P39086); test: Antagonist activity at human recombinant GluK1 receptor expressed in human HEK293 cells assessed as inhibition of glutamate-stimulated calcium influx by fluorescence assay; type: functional, cell-based
How it was run: (§1)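 HEK293 lines stably expressing homomeric human GluK1(Q) or GluK2(Q), passaged no more than 20 times. Ca2+ influx is read as fluorescence, with concanavalin A present. Test compound is added in a first run, then L-glutamate plus antagonist in a second run (final glutamate 30 μM for GluK1, 10 μM for GluK2). IC50 values are converted to KB. Means ± s.e.m.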

[2] = target: Ionotropic glutamate receptor NMDA 1/2D (Rattus norvegicus, UniProt P35439+Q62645); test: Antagonist activity rat recombinant GluN1/GluN2D receptor expressed in Xenopus laevis oocytes assessed as inhibition of glutamate-induced response by two-electrode voltage-clamp electrophysiology assay; type: functional, cell-based, Oocyte; settings: read-out: Ki(app)
[3] = target: Glutamate NMDA receptor; Grin1/Grin2c (Rattus norvegicus, UniProt P35439+Q00961); test: Antagonist activity rat recombinant GluN1/GluN2C receptor expressed in Xenopus laevis oocytes assessed as inhibition of glutamate-induced response by two-electrode voltage-clamp electrophysiology assay; type: functional, cell-based, Oocyte; settings: read-out: Ki(app)
How it was run: (§2)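 Two-electrode voltage clamp of oocytes expressing rat GluN1a with the given GluN2 subunit, held at −60 mV in buffer of 116 mM NaCl, 2 mM KCl, 0.3 mM BaCl2, 5 mM HEPES, pH 7.4. Response is the steady plateau to bath-applied 10 μM L-glutamate plus 10 μM glycine. IC50 converted to apparent Ki via Ki = IC50/(1 + [agonist]/EC50). Means ± s.e.m.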

[4] = species on record: Rattus norvegicus; test: Selectivity ratio of Ki(app) for rat recombinant GluN1/GluN2C receptor to Ki(app) for rat recombinant GluN1/GluN2D receptor
How it was run: (§3)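 Rat GluN1a is co-expressed with GluN2A, 2B, 2C or 2D in Xenopus oocytes and recorded by two-electrode voltage clamp at −60 mV. Buffer is 116 mM NaCl, 2 mM KCl, 0.3 mM BaCl2, 5 mM HEPES, pH 7.4. The plateau response to bath-applied 10 μM L-glutamate plus 10 μM glycine is measured. Apparent Ki is IC50/(1+[agonist]/EC50).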

[5] = target: Glutamate receptor ionotropic, kainate 2 (Homo sapiens, UniProt Q13002); test: Antagonist activity at human recombinant GluK2 receptor expressed in human HEK293 cells assessed as inhibition of glutamate-stimulated calcium influx by fluorescence assay; type: functional, cell-based; how it was run: as §1
[6] = target: Glutamate NMDA receptor; Grin1/Grin2b (Rattus norvegicus, UniProt P35439+Q00960); test: Antagonist activity rat recombinant GluN1/GluN2B receptor expressed in Xenopus laevis oocytes assessed as inhibition of glutamate-induced response by two-electrode voltage-clamp electrophysiology assay; type: functional, cell-based, Oocyte; settings: read-out: Ki(app); how it was run: as §2
[7] = species on record: Rattus norvegicus; test: Selectivity ratio of Ki(app) for rat recombinant GluN1/GluN2A receptor to Ki(app) for rat recombinant GluN1/GluN2D receptor
[8] = target: Glutamate NMDA receptor; Grin1/Grin2a (Rattus norvegicus, UniProt P35439+Q00959); test: Antagonist activity at rat recombinant GluN1/GluN2A receptor expressed in Xenopus laevis oocytes assessed as inhibition of glutamate-induced response by two-electrode voltage-clamp electrophysiology assay; type: functional, cell-based, Oocyte; settings: read-out: Ki(app)
[9] = system: Kainate receptors (Rattus norvegicus); test: Displacement of [3H]-Kainate from native kainate receptors in rat brain homogenate; settings: concentration not given here
[10] = species on record: Rattus norvegicus; test: Selectivity ratio of Ki(app) for rat recombinant GluN1/GluN2B receptor to Ki(app) for rat recombinant GluN1/GluN2D receptor; how it was run: as §3
[11] = Selectivity ratio of Kb for human recombinant GluK1 receptor to Ki(app) for rat recombinant GluN1/GluN2D receptor
[12] = target: Glutamate NMDA receptor; Grin1/Grin2c (Rattus norvegicus) (UniProt P35439+Q00961); test: Antagonist activity rat recombinant GluN1/GluN2C receptor expressed in Xenopus laevis oocytes assessed as inhibition of glutamate-induced response at 100 uM by two-electrode voltage-clamp electrophysiology assay; type: functional, cell-based; settings: Oocyte
How it was run: (§4)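 Rat GluN1a co-expressed with GluN2A, 2B, 2C or 2D in Xenopus oocytes. Two-electrode voltage clamp at −60 mV in buffer of 116 mM NaCl, 2 mM KCl, 0.3 mM BaCl2, 5 mM HEPES, pH 7.4. Response is the steady plateau evoked by bath-applied 10 μM L-glutamate plus 10 μM glycine. Read-out is percent antagonism by 100 μM test compound.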

[13] = target: Ionotropic glutamate receptor NMDA 1/2D (Rattus norvegicus) (UniProt P35439+Q62645); test: Antagonist activity rat recombinant GluN1/GluN2D receptor expressed in Xenopus laevis oocytes assessed as inhibition of glutamate-induced response at 100 uM by two-electrode voltage-clamp electrophysiology assay; type: functional, cell-based; settings: Oocyte; how it was run: as §4
[14] = target: Glutamate NMDA receptor; Grin1/Grin2a (Rattus norvegicus) (UniProt P35439+Q00959); test: Antagonist activity at rat recombinant GluN1/GluN2A receptor expressed in Xenopus laevis oocytes assessed as inhibition of glutamate-induced response at 100 uM by two-electrode voltage-clamp electrophysiology assay; type: functional, cell-based; settings: Oocyte; how it was run: as §4
[15] = target: Glutamate NMDA receptor; Grin1/Grin2b (Rattus norvegicus) (UniProt P35439+Q00960); test: Antagonist activity rat recombinant GluN1/GluN2B receptor expressed in Xenopus laevis oocytes assessed as inhibition of glutamate-induced response at 100 uM by two-electrode voltage-clamp electrophysiology assay; type: functional, cell-based; settings: Oocyte; how it was run: as §4

Chain of Glutamate receptor ionotropic, kainate 2 (Q13002 whole entry): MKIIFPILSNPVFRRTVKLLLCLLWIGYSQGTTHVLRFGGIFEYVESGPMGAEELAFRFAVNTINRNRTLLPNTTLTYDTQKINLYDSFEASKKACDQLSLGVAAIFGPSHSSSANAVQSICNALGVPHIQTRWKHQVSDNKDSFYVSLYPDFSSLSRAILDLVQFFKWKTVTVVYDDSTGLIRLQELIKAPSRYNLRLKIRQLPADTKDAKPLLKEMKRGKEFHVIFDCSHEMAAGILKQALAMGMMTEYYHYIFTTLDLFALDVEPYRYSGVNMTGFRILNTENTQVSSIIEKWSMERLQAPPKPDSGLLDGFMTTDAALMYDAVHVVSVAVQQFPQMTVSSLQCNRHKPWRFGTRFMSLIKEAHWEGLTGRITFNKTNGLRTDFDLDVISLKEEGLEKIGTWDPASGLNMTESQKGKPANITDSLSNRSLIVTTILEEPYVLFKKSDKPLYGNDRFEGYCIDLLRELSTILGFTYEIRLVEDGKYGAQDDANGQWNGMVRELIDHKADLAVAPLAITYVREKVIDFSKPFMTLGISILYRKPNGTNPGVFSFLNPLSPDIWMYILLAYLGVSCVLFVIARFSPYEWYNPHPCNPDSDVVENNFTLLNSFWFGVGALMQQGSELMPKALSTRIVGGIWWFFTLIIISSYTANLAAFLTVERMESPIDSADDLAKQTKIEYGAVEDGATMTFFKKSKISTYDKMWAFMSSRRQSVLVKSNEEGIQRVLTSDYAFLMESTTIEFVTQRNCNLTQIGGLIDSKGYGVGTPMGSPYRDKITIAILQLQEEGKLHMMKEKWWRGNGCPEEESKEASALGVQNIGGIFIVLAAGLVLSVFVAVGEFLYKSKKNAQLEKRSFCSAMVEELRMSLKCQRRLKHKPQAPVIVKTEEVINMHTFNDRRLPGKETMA
Chain of Glutamate receptor ionotropic, kainate 1 (P39086 whole entry): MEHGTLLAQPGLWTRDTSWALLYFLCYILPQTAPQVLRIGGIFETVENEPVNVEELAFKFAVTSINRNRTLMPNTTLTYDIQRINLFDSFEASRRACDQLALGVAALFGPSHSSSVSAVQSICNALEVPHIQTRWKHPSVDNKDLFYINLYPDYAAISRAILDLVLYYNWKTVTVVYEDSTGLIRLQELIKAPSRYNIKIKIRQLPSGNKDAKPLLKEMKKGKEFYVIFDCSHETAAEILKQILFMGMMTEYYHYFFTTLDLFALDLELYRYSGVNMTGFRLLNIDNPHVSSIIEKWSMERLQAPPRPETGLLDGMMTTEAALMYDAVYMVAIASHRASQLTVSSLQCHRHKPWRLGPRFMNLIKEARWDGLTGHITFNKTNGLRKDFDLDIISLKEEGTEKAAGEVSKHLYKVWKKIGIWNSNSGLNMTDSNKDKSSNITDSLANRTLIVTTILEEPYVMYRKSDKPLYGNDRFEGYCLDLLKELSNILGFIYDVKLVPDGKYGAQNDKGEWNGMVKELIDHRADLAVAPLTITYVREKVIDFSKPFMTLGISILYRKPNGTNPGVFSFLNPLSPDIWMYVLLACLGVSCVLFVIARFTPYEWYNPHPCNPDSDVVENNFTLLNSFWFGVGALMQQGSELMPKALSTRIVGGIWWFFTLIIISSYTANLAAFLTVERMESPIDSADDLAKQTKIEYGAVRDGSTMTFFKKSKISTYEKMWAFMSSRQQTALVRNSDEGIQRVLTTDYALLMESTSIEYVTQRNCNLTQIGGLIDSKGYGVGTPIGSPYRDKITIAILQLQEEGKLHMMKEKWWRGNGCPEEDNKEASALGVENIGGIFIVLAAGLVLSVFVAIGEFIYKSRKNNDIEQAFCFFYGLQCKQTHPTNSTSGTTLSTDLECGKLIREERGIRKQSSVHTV

Compound | Kb [1] [µM] | Ki [2] [µM] | Ki [3] [µM] | Kb [5] [µM] | Ki [6] [µM] | Ki [8] [µM] | also measured
O=C(O)[C@H]1NCCN(S(=O)(=O)c2ccc(-c3ccccc3)cc2)[C@H]1C(=O)O | > 100 | 10.9 |  |  |  |  | 
O=C(O)[C@H]1NCCN(C(=O)c2ccc3ccc4ccccc4c3c2)[C@H]1C(=O)O | 14.2 | 2.4 | 5.2 | > 100 | 17.2 | 22 | Ratio Ki(app) [4]: 2; Ratio Ki(app) [7]: 10; inhibition [9]: 10%; Ratio Ki(app) [10]: 7
O=C(O)[C@H]1NCCN(C(=O)c2ccc3c(c2)CCc2cc(Br)ccc2-3)[C@H]1C(=O)O | 11.5 | 1 |  |  |  |  | 
O=C(O)[C@H]1NCCN(C(=O)c2ccc3c(ccc4cc(Br)ccc43)c2)[C@H]1C(=O)O | 8 | 0.15 |  | > 100 |  |  | 
O=C(O)[C@H]1NCCN(Cc2ccc3c(ccc4ccccc43)c2)[C@H]1C(=O)O | 39 | 3.2 |  |  |  |  | 
O=C(O)[C@@H]1[C@H](C(=O)O)NCCN1C(=O)c1ccc2c(ccc3ccccc32)c1 | 3 | 0.09 | 0.07 | > 100 | 0.22 | 0.21 | Ratio [11]: 30
O=C(O)[C@H]1NCCN(C(=O)c2ccc3c(c2)CCc2ccccc2-3)[C@H]1C(=O)O | 14.1 | 0.57 |  | > 100 |  |  | 
O=C(O)[C@H]1NCCN(C(=O)c2ccc(-c3ccccc3)cc2)[C@H]1C(=O)O | 9.8 | 4.3 |  | > 100 |  |  | 
O=C(O)[C@H]1NCCN(C(=O)c2ccc3ccccc3c2)[C@H]1C(=O)O | 45.6 |  |  |  |  |  | 
O=C(O)C1NCCN(C(=O)c2ccc3c(ccc4ccccc43)c2)C1C(=O)O (racemic) [listing 1 of 2 here] |  | 0.13 | 0.1 |  | 0.31 | 0.55 | 
O=C(O)[C@@H]1NCCN(C(=O)c2ccc3c(ccc4ccccc43)c2)[C@H]1C(=O)O (racemic) | 59.2 | 6 |  |  |  |  | 
O=C(O)C1NCCN(C(=O)c2ccc3c(ccc4ccccc43)c2)C1C(=O)O (racemic) [listing 2 of 2 here] | 7.5 |  |  | > 100 |  |  | 
O=C(O)[C@H]1NCCN(C(=O)c2ccc3cc(F)ccc3c2)[C@H]1C(=O)O (relative stereo) | 52.9 | 5.1 | 3.6 |  | 12.3 | 7.4 | 
O=C(O)[C@H]1NCCN(C(=O)c2ccc3cc(Br)ccc3c2)[C@H]1C(=O)O (relative stereo) | 16.2 | 2.2 | 2.1 |  | 2.7 | 4.1 | 
O=C(O)[C@H]1NCCN(C(=O)c2ccc3cc(I)ccc3c2)[C@H]1C(=O)O (relative stereo) | 7.5 | 1.6 | 1.8 | > 100 | 1.3 | 3 | 
O=C(O)[C@H]1NCCN(C(=O)CCc2ccc3ccccc3c2)[C@H]1C(=O)O (relative stereo) | 67.8 | 2.7 | 4.1 |  | 2.3 | 5.1 | 
O=C(O)c1ccc2cc(C(=O)N3CCN[C@H](C(=O)O)[C@@H]3C(=O)O)ccc2c1 (relative stereo) | 59.7 | > 100 | > 100 |  | > 100 | > 100 | inhibition [12]: < 5%; inhibition [13]: < 5%; inhibition [14]: < 5%; inhibition [15]: < 5%
O=C(O)[C@H]1NCCN(C(=O)c2ccc(C#Cc3ccccc3)cc2)[C@H]1C(=O)O (relative stereo) |  | 10.5 | 21.4 | > 100 | 24.1 | 138 | 
O=C(O)[C@H]1NCCN(C(=O)c2ccc(/N=N/c3ccccc3)cc2)[C@H]1C(=O)O (relative stereo) |  | 10.8 | 28 | > 100 | 12.9 | 99.3 | 
O=C(O)[C@H]1NCCN(C(=O)c2ccc(CCc3ccccc3)cc2)[C@H]1C(=O)O (relative stereo) | 16.7 | > 100 | > 100 |  | > 100 | > 100 | inhibition [12]: 29.1%; inhibition [13]: 10.2%; inhibition [14]: 11.5%; inhibition [15]: > 5%
O=C(O)[C@H]1NCCN(C(=O)c2ccc3cc(Cl)c4ccccc4c3c2)[C@H]1C(=O)O (relative stereo) | 21.8 | 1.7 | 3.2 |  | 15.2 | 7.2 | 
O=C(O)[C@H]1NCCN(C(=O)c2ccc3cc(Br)c4ccccc4c3c2)[C@H]1C(=O)O (relative stereo) | 12.8 | 1.2 | 2.8 | > 100 | 8 | 11.5 | Ratio Ki(app) [4]: 2; Ratio Ki(app) [7]: 10; Ratio [11]: 9; inhibition [9]: 10%; Ratio Ki(app) [10]: 7
O=C(O)[C@H]1NCCN(C(=O)c2ccc3cc4ccccc4cc3c2)[C@H]1C(=O)O (relative stereo) | 14.4 | 2.5 | 3.4 | > 100 | 5.2 | 10.5 | 
O=C(O)C1NCCN(C(=O)c2ccc3c(ccc4ccccc43)c2)C1C(=O)O (single isomer, unassigned; (+)) | 82 |  |  |  |  |  | 
